Experimental data published in ChEMBL document CHEMBL5576140, “Computational Design of Pore-Forming Peptides with Potent Antimicrobial and Anticancer Activities” (J Med Chem, 2024).
The source made the active and inactive calls.

What was measured:
Staphylococcus aureus [1] = assay: Antimicrobial activity against Staphylococcus aureus NE1740 harboring single transposon insertion mutation in staphopain A at 30 uM incubated for 18 hrs relative to control; type: functional
In short: (§1)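 CA-MRSA USA300 LAC derivative JE2 and single transposon insertion mutants derived from JE2, each lacking an extracellular protease gene, were exposed to peptides up to 30 μM. The read-out was percent growth inhibition. Peptides were dissolved in PBS, and tests were run in triplicate.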

[2] = Toxicity against reconstructed human skin model assessed as tissue viability at 50 uM incubated for 1 hr followed by compound washout measured after 42 hrs by MTT assay; type: tissue-based, Skin of body; conditions: read-out: Activity
In short: (§2)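 Reconstructed human epidermis with stratum corneum, per OECD TG 439 skin irritation guideline. Tissues exposed 1 h to peptide at 50 μM, then 42 h post-treatment incubation. Viability read by MTT. Controls were SDS and melittin.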

HL-60 [3] = assay: pH-dependent anticancer activity against human HL-60 cells in RPMI medium at 10 uM incubated for 1 hr; type: functional, cell-based
In short: (§3)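 Cells cultured in RPMI, DMEM or PBS, each adjusted to pH 8, 7 or 6, plus one unadjusted (~7.6). Peptide at 10 μM for only 1 h, to limit pH drift from CO₂-bicarbonate buffering. Cell viability read. Controls were melittin, ampicillin and PBS. Two independent repetitions; effects analysed by ANOVA.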

A549 = assay: Anti-cancer activity against human A549 cells incubated for 72 hrs by Cell Titer Glo assay; type: functional, cell-based; conditions: A549, 72 h
MDA-MB-231 = assay: Anti-cancer activity against human MDA-MB-231 cells incubated for 72 hrs by Cell Titer Glo assay; type: functional, cell-based; conditions: MDA-MB-231, 72 h
OVCAR-3 = assay: Anti-cancer activity against human OVCAR-3 cells incubated for 72 hrs by Cell Titer Glo assay; type: functional, cell-based; conditions: OVCAR-3, 72 h
Staphylococcus aureus [4] = assay: Depolarization of cytoplasmic membrane in Staphylococcus aureus ATCC 12600 at MIC measured for 45 mins by DiSC3-(5) dye based assay; type: functional, organism-based
In short: (§4)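 Bacteria loaded with membrane-potential dye DiSC3-(5), then treated with peptide at its MIC for the respective strain; depolarization read as rise in dye fluorescence; polymyxin B and levofloxacin as reference antibiotics.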

Mus musculus = assay: Induction of wound healing activity in immunosuppressed Balb/c mouse excisional dorsal wound infection model infected with Acinetobacter baumannii NCTC 13301 assessed as area of serocellular crust at about 10 mg/kg treated for 7 days once daily measured after 20 days; type: functional; conditions: time 20 day
[5] = Hemolytic activity against human RBC incubated for 1 hr by microplate reader analysis; type: toxicity, cell-based, Erythrocyte; conditions: red blood cells (erythrocytes)
In short: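 Human red blood cells exposed to peptides up to 50 μM; hemolysis measured, IC50 derived where reached.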

HL-60 [6] = assay: pH-dependent anticancer activity against human HL-60 cells in PBS medium at 10 uM incubated for 1 hr; type: functional, cell-based; in short: as §3
MCF7 [7] = assay: Induction of apoptosis in human MCF7 cells in DMEM medium at pH 6 assessed as increase in cleaved capase-3 level at 5 uM; type: functional, cell-based
In short: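 MCF-7 cells treated with peptides at pH 6; apoptosis detected by immunoblotting for cleaved PARP and cleaved caspase-3.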

U-251 = assay: Anti-cancer activity against human U-251MG cells incubated for 72 hrs by Cell Titer Glo assay; type: functional, cell-based; conditions: U-251, 72 h
[8] = Toxicity against reconstructed human skin model assessed as irritation at 50 uM incubated for 1 hr followed by compound washout measured after 42 hrs by MTT assay; type: tissue-based, Skin of body; in short: as §2
RPMI-8226 = assay: Anti-cancer activity against human RPMI-8226 cells incubated for 72 hrs by Cell Titer Glo assay; type: functional, cell-based; conditions: RPMI-8226, 72 h
Staphylococcus aureus [9] = assay: Antimicrobial activity against Staphylococcus aureus NE163 harboring single transposon insertion mutation in aureolysin at 30 uM incubated for 18 hrs relative to control; type: functional; in short: as §1
[10] = Stability in human serum assessed as half life at 10 mg/ml by UPLC-MS analysis; type: ADME, cell-free
In short: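 Peptides dissolved in PBS and incubated in 25% human serum. Intact peptide remaining followed over time to at least 6 h; half-life taken as time to 50% stability.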

K562 = assay: Anti-cancer activity against human K562 cells incubated for 72 hrs by Cell Titer Glo assay; type: functional, cell-based; conditions: K562, 72 h
B cell = assay: Cytotoxicity against human B-lymphocytes assessed as deleterious effect upto 50 uM by flow cytometry; type: toxicity, cell-based
In short: (§5)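 Whole blood from a healthy donor treated with peptides up to 50 μM; effect on B and T lymphocytes, granulocytes and monocytes assessed.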

Pseudomonas aeruginosa = assay: Depolarization of cytoplasmic membrane in Pseudomonas aeruginosa PAO1 at MIC measured for 45 mins by DiSC3-(5) dye based assay; type: functional, organism-based; in short: as §4
A498 = assay: Anti-cancer activity against human A498 cells incubated for 72 hrs by Cell Titer Glo assay; type: functional, cell-based; conditions: A498, 72 h
HL-60 [11] = assay: pH-dependent anticancer activity against human HL-60 cells in DMEM medium at 10 uM incubated for 1 hr; type: functional, cell-based; in short: as §3
DU-145 = assay: Anti-cancer activity against human DU-145 cells incubated for 72 hrs by Cell Titer Glo assay; type: functional, cell-based; conditions: DU-145, 72 h
HCT-116 = assay: pH-dependent anticancer activity against human HCT-116 cells in DMEM medium at 10 uM incubated for 1 hr; type: functional, cell-based; in short: as §3
SW-620 = assay: Anti-cancer activity against human SW620 cells incubated for 72 hrs by Cell Titer Glo assay; type: functional, cell-based; conditions: SW-620, 72 h
Acinetobacter baumannii = assay: Anti-infective activity against Acinetobacter baumannii ATCC 19606 infected in neutropenic CD-1 mouse deep thigh infection model assessed as reduction in bacterial load at 0.16 mg/kg, ip measured after 4 days; type: functional, organism-based; conditions: time 4.0 day
In short: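 Neutropenic mice infected intramuscularly in right thigh with 10⁶ cells per mL A. baumannii ATCC 19606; single intraperitoneal peptide dose at 10× MIC; bacterial load determined 4 days after treatment (euthanized day 8); n = 6 per group from three inocula; one-way ANOVA with Dunnett's test versus untreated.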

[12] = Toxicity in immunosuppressed Balb/c mouse excisional dorsal wound infection model infected with Acinetobacter baumannii NCTC 13301 assessed as body weight loss at about 10 mg/kg treated for 7 days once daily measured after 45 days; type: organism-based; conditions: in vivo, 1080 h, time 45 day
In short: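 Excisional dorsal wound model in immunosuppressed mice infected with 5 × 10⁴ cells per mL of A. baumannii. Treated, PBS-treated and untreated groups were compared. Body weight and survival were followed for 45 days.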

MCF7 [13] = assay: pH-dependent anticancer activity against human MCF7 cells in RPMI medium at 10 uM incubated for 1 hr; type: functional, cell-based; in short: as §3
MOLT-4 = assay: Anti-cancer activity against human MOLT-4 cells incubated for 72 hrs by Cell Titer Glo assay; type: functional, cell-based; conditions: MOLT-4, 72 h
SK-OV-3 = assay: Anti-cancer activity against human SK-OV-3 cells incubated for 72 hrs by Cell Titer Glo assay; type: functional, cell-based; conditions: SK-OV-3, 72 h
MCF7 [14] = assay: pH-dependent anticancer activity against human MCF7 cells in DMEM medium at 10 uM incubated for 1 hr; type: functional, cell-based; in short: as §3
T-cell line = assay: Cytotoxicity against human T-lymphocytes assessed as deleterious effect upto 50 uM by flow cytometry; type: toxicity, cell-based; in short: as §5
CAKI-1 = assay: Anti-cancer activity against human CAKI-1 cells incubated for 72 hrs by Cell Titer Glo assay; type: functional, cell-based; conditions: CAKI-1, 72 h

H-KKKKLKKILKKLFQFINQLDNQLQDIKQNK-NH2
Toxic: Activity [12]
Non-Toxic: Activity [8] | Activity (B cell) | Activity (T-cell line)
> 6 h: half-life at 10 mg/ml [10]
<10 mm2: Activity (Mus musculus)
> 50000 nM: IC50 at 1 h [5]
1000 nM: IC50 (A549) | IC50 (MDA-MB-231) | IC50 (OVCAR-3) | IC50 (U-251) | IC50 (RPMI-8226) | IC50 (K562) | IC50 (A498) | IC50 (DU-145) | IC50 (SW-620) | IC50 (MOLT-4) | IC50 (SK-OV-3) | IC50 (CAKI-1)
active: Activity (HL-60 [3]) | Activity (Staphylococcus aureus [4]) | Activity (HL-60 [6]) | Activity (MCF7 [7]) | Activity (Pseudomonas aeruginosa) | Activity (HL-60 [11]) | Activity (HCT-116) | Activity (Acinetobacter baumannii) | Activity (MCF7 [13]) | Activity (MCF7 [14])
100%: viability at 1 h, 50 µM [2]
< 45%: inhibition at 30 µM (Staphylococcus aureus [1]) | inhibition at 30 µM (Staphylococcus aureus [9])
